From ChEMBL document CHEMBL1926621, “New potent 5-HT(2A) receptor ligands containing an N'-cyanopicolinamidine nucleus: Synthesis and in vitro pharmacological evaluation” (Eur J Med Chem, 2012)

Experiments:
[1] = molecular target: T1, 5-hydroxytryptamine receptor 2C (Rattus norvegicus, UniProt P08909); assay: Displacement of [3H]mesulergine from Sprague-Dawley rat brain cortex serotonin 5-HT2C receptor after 15 mins by liquid scintillation counting in presence of 5-HT2A blocker, spiperone
T1 sequence (P08909 whole entry): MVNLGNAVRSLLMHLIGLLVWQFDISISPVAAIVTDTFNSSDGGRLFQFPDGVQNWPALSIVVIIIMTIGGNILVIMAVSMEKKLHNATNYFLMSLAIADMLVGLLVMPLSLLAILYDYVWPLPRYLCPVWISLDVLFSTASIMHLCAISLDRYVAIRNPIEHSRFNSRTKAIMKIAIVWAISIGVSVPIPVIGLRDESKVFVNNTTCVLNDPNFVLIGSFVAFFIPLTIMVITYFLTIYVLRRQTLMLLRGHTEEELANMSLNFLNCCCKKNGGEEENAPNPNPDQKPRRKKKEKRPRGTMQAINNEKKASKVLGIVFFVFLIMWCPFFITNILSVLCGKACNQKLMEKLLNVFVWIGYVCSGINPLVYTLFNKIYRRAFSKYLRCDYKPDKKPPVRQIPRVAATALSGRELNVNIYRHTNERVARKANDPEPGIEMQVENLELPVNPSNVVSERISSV
How it was run: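 Male Sprague-Dawley rat frontal cortex membranes (Tris-HCl/EDTA/MgCl2 pH 7.4, ascorbate, pargyline). 100 nM spiperone in all tubes to block 5-HT2A sites. Mianserin defined nonspecific binding. 15 min at 37 °C, PEI-soaked glass fibre filtration. Six compound concentrations in triplicate. Ki by Cheng-Prusoff.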

[2] = molecular target: 5-hydroxytryptamine receptor 2A (Rattus norvegicus, UniProt P14842); assay: Displacement of [3H]ketanserin from Sprague-Dawley rat brain cortex serotonin 5-HT2A receptor after 15 mins by liquid scintillation counting
Sequence of 5-hydroxytryptamine receptor 2A (P14842 whole entry): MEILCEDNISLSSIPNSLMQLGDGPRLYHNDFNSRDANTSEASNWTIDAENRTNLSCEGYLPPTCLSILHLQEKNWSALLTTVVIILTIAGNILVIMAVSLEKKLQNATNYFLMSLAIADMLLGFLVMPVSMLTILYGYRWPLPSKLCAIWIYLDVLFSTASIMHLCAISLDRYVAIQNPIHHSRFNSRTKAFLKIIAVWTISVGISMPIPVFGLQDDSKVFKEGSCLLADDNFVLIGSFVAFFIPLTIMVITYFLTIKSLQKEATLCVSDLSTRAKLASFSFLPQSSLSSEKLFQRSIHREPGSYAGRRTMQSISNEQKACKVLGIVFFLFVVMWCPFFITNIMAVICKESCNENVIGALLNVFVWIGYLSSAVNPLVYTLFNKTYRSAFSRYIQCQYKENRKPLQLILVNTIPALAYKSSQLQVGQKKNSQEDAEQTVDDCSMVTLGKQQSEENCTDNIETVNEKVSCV
How it was run: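 Male Sprague-Dawley rat frontal cortex membranes in 50 mM Tris-HCl, 0.5 mM EDTA, 10 mM MgCl2 pH 7.4, with 0.1% ascorbate and pargyline. 0.4 nM [3H]ketanserin, 5 mg wet tissue, 15 min at 37 °C. Filtered on PEI-soaked glass fibre. Six compound concentrations in triplicate. IC50 converted to Ki by Cheng-Prusoff.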

[3] = molecular target: T2, 5-hydroxytryptamine receptor 1A (Rattus norvegicus, UniProt P19327); assay: Displacement of [3H]-8-OH-DPAT from Sprague-Dawley rat brain cortex serotonin 5-HT1A receptor after 30 mins by liquid scintillation counting
T2 sequence (P19327 whole entry): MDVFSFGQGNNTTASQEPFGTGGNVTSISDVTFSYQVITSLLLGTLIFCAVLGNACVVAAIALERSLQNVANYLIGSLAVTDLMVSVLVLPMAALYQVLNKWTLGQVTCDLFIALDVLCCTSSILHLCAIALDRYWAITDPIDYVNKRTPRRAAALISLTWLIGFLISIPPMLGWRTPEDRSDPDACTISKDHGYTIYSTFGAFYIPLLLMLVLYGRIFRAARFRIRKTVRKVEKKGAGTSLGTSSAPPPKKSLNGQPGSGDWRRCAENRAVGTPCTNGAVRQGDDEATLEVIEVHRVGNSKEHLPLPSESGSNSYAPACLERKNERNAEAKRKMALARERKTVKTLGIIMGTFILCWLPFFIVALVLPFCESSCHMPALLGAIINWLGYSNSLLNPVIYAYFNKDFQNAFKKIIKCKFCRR
How it was run: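 Male Sprague-Dawley rat (180-220 g) cerebral cortex homogenized in 50 mM Tris-HCl pH 7.7, spun 50,000 g. [3H]-8-OH-DPAT 0.1 nM final, 30 min at 37 °C, GF/B filtration. Test compounds in ethanol or 5% DMSO, six concentrations in triplicate. IC50 by curve fitting, Ki by Cheng-Prusoff using Scatchard-derived KD.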

D(1A) dopamine receptor = D(1A) dopamine receptor (Rattus norvegicus, UniProt P18901); assay: Displacement of [3H]SCH-23390 from rat corpora striatum dopamine D1 receptor after 15 mins by liquid scintillation counting
Sequence of D(1A) dopamine receptor (P18901 whole entry): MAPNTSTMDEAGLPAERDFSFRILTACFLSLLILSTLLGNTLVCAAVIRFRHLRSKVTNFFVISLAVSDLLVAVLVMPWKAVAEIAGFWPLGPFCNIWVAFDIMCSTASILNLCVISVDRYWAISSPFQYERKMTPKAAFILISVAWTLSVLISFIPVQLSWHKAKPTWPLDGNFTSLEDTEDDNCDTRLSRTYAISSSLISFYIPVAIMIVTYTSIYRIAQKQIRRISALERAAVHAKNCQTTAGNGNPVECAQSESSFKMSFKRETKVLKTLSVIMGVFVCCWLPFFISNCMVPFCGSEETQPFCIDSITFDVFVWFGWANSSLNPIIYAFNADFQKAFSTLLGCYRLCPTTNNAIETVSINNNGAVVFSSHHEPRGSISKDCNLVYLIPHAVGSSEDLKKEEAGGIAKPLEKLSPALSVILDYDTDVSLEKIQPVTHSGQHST
How it was run: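 Rat corpora striata homogenized in 50 mM Tris-HCl pH 7.7, spun twice at 50,000 g. Resuspended in Tris-HCl with NaCl, KCl, CaCl2, MgCl2, ascorbic acid and pargyline. 0.4 nM [3H]SCH-23390 final, 3 mg fresh tissue, 15 min at 37 °C. Nonspecific binding with piflutixol. Ki by Cheng-Prusoff from triplicate six-point curves.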

D(2) dopamine receptor = D(2) dopamine receptor (Rattus norvegicus, UniProt P61169); assay: Displacement of [3H]spiperone from rat corpora striatum dopamine D2 receptor after 15 mins by liquid scintillation counting
Sequence of D(2) dopamine receptor (P61169 whole entry): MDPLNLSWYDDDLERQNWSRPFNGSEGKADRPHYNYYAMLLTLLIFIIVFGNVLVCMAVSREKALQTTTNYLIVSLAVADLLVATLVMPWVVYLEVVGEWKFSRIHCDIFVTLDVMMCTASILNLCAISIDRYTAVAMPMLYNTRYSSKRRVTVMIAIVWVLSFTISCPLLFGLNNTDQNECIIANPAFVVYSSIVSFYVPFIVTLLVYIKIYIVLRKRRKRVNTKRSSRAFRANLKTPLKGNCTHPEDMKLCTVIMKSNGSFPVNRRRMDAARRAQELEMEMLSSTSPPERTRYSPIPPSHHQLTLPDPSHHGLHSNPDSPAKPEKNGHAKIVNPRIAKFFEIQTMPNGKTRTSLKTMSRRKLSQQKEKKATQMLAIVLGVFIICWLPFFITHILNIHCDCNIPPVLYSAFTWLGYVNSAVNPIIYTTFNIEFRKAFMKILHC
How it was run: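 Corpora striata membranes in Tris-HCl buffer containing NaCl, KCl, CaCl2, MgCl2, ascorbic acid and pargyline. [3H]spiperone 0.4 nM final, 3 mg fresh tissue, incubated 15 min at 37 °C. GF/B filtration, scintillation counting. Six concentrations in triplicate. IC50 converted to Ki via Cheng-Prusoff.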

[4] = molecular target: T3, Adrenergic receptor alpha-2 (Rattus norvegicus, UniProt P22086+P19328+P22909); assay: Displacement of [3H]yohimbine from rat brain cortex adrenergic alpha2 receptor after 30 mins by liquid scintillation counting
T3 sequence (P22086 whole entry): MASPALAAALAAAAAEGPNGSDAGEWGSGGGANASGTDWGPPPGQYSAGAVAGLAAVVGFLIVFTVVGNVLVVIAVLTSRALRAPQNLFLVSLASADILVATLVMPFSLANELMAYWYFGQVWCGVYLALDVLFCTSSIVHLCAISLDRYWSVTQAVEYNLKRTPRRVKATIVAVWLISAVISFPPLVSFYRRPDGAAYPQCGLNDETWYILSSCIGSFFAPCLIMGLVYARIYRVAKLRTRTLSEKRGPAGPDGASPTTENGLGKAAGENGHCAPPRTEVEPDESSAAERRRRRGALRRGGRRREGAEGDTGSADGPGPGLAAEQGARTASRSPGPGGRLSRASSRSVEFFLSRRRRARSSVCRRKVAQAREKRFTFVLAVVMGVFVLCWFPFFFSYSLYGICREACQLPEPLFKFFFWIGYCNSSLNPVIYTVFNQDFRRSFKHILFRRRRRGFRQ
T3 sequence (P19328 whole entry): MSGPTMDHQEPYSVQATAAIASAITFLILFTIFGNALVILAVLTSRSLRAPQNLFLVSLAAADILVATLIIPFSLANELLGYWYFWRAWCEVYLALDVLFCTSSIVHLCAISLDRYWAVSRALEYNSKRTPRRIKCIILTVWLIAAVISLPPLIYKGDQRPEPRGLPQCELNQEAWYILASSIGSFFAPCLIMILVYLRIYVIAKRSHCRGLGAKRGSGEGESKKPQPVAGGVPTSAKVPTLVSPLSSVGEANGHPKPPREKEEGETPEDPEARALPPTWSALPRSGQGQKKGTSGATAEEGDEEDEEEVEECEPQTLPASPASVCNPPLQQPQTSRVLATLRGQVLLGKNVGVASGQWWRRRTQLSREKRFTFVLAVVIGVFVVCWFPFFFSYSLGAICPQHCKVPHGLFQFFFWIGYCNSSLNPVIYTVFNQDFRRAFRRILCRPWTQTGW
T3 sequence (P22909 whole entry): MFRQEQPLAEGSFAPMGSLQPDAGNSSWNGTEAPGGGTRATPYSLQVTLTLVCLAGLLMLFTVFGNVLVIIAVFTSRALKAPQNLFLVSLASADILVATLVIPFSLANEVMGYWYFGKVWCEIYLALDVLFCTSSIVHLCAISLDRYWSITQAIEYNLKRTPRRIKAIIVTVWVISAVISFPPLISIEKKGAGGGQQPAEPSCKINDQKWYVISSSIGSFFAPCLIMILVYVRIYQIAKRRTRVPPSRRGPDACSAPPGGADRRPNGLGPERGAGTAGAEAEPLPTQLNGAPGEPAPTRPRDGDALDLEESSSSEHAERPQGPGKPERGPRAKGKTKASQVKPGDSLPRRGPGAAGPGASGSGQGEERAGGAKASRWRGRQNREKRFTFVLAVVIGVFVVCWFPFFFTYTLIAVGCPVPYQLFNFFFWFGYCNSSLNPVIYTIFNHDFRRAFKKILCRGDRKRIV
How it was run: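 Cortex homogenized in 5 mM Tris-HCl, 5 mM EDTA pH 7.3, spun three times at 50,000 g, resuspended in 50 mM Tris-HCl, 0.5 mM EDTA pH 7.5. [3H]yohimbine 1 nM final, 10 mg fresh tissue, 30 min at 25 °C. Phentolamine defined nonspecific binding. Ki by Cheng-Prusoff.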

[5] = molecular target: T4, Adrenergic receptor alpha-1 (Rattus norvegicus, UniProt P15823+P23944+P43140); assay: Displacement of [3H]prazosin from rat brain cortex adrenergic alpha1 receptor after 30 mins by liquid scintillation counting
T4 sequence (P15823 whole entry): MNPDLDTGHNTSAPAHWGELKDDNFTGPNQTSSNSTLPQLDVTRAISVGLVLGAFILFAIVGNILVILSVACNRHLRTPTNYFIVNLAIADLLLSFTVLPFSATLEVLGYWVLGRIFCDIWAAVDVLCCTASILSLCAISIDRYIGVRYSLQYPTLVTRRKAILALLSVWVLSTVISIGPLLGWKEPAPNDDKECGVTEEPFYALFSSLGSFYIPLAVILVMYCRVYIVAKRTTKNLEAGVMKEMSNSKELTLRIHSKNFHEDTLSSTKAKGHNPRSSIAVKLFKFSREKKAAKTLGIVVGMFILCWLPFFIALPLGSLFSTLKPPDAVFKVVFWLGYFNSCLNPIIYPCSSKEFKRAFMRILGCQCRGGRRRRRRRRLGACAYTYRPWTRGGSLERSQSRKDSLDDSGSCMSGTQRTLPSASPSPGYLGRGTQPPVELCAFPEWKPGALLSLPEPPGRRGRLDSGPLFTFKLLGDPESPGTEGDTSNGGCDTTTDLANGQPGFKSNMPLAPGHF
T4 sequence (P23944 whole entry): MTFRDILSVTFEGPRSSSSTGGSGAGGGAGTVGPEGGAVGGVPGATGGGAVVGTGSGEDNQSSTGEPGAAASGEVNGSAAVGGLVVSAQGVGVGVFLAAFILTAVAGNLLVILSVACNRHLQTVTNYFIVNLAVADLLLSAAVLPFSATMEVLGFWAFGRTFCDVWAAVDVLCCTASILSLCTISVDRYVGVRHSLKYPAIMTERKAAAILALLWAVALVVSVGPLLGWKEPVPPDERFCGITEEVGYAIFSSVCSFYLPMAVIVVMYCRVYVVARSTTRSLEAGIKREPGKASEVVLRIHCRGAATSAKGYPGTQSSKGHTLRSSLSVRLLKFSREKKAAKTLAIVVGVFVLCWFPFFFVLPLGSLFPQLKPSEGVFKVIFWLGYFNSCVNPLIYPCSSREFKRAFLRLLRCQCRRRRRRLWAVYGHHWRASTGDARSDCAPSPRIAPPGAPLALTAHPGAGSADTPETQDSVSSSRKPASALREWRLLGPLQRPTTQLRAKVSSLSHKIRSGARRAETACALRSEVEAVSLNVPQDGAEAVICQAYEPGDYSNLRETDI
T4 sequence (P43140 whole entry): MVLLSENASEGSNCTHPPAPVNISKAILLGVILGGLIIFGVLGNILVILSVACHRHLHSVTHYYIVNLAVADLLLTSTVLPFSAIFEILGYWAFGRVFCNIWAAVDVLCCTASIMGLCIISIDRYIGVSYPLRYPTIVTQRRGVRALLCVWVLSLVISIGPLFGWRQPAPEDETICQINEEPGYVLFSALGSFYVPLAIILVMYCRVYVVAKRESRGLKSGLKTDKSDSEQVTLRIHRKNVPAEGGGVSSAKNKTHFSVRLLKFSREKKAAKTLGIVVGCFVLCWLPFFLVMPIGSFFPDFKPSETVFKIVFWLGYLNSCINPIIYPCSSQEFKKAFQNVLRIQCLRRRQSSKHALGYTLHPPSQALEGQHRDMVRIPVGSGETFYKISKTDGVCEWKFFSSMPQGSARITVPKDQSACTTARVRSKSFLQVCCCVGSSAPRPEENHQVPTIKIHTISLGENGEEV
How it was run: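 Brain cortex homogenized in 50 mM Tris-HCl pH 7.2, spun twice at 50,000 g, resuspended in Tris-HCl pH 7.4. 0.4 nM [3H]prazosin final, 10 mg fresh tissue, 30 min at 25 °C. Nonspecific binding with phentolamine. GF/B filtration. Ki by Cheng-Prusoff from six-point triplicate curves.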

Row | SMILES | Ki ([1]; read-out: Ki) | Ki ([2]; read-out: Ki) | Ki ([3]; read-out: Ki) | Ki [1] | Ki [2] | Ki [3] | further results
1 | N#C/N=C(\NCCCN1CCN(c2ccccc2C#N)CC1)c1ccccn1 | 28.8 nM | 904 nM | > 10000 nM |  |  |  | 
2 | N#C/N=C(\NCCCN1CCN(Cc2ccc3c(c2)OCO3)CC1)c1ccccn1 |  | 51.8 nM | > 10000 nM | Not Active |  |  | Ki (D(1A) dopamine receptor): Not Active; Ki (D(2) dopamine receptor): Not Active; Ki [4]: 964 nM
3 | N#CNC(=NCCCN1CCN(c2cccc(Cl)c2)CC1)c1ccccn1 | 3.28 nM | 0.000185 nM | 6.67 nM |  |  |  | IC50 [2]: 0.00025 nM; Ki (D(1A) dopamine receptor; read-out: Ki): > 10000 nM; Ki (D(2) dopamine receptor; read-out: Ki): > 10000 nM
4 | C=CCN1CCN(CCCN/C(=N\C#N)c2ccccn2)CC1 | > 10000 nM |  |  |  | Not Active | Not Active | 
5 | CCOCCN1CCN(CCCN/C(=N\C#N)c2ccccn2)CC1 | 597 nM |  |  |  | Not Active | Not Active | 
6 | N#C/N=C(\NCCCN1CCN(c2ccccc2Cl)CC1)c1ccccn1 |  | 27 nM | 170 nM | Not Active |  |  | 
7 | N#C/N=C(\NCCCN1CCN(C(=O)c2ccco2)CC1)c1ccccn1 |  | 21.5 nM | > 10000 nM | Not Active |  |  | Ki (D(1A) dopamine receptor): Not Active; Ki (D(2) dopamine receptor): Not Active; Ki [4]: > 10000 nM
8 | COc1ccc(N2CCN(CCCN/C(=N\C#N)c3ccccn3)CC2)cc1 |  | > 10000 nM | 0.0842 nM | Not Active |  |  | Ki (D(1A) dopamine receptor; read-out: Ki): > 10000 nM; Ki (D(2) dopamine receptor; read-out: Ki): > 10000 nM; Ki [5]: > 10000 nM
9 | COCCN1CCN(CCCN/C(=N\C#N)c2ccccn2)CC1 | 389 nM |  |  |  | Not Active | Not Active | 
